Laboratory results taken from ChEMBL document CHEMBL1126806, “Iron (III)-chelating resins. 3. Synthesis, iron (III)-chelating properties, and in vitro antibacterial activity of compounds containing 3-hydroxy-2-methyl-4(1H)-pyridinone ligands” (1993).
Converted amounts (≈) assume the structure as drawn.

Tests used:
Escherichia coli [1] = test: Tested for growth inhibition against Escherichia coli; assay type: functional; design: concentration or dose not given beside the values
In short: (§1)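 Broth growth assay in BHI medium; log-phase culture (24 h plate, 1 h then 2 h at 37 °C with shaking) added to tubes with derivative at 20 mM final, 37 °C for 7 h. Starting CFU/mL 2×10^5 (E. coli) or 5×10^5 (L. inocua). Standard plate counts; % inhibition = (ΔCFU 0–7 h control − ΔCFU 0–7 h test)/ΔCFU 0–7 h control.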

Escherichia coli [2] = test: Tested for minimum inhibitory concentration against Escherichia coli; assay type: functional
In short: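 Agar dilution on BHI agar with 2-fold dilutions; spots of 10^4–10^5 CFU applied by multipoint inoculator, 18 h at 37 °C, growth judged visually.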

[3] = molecular target: Lactotransferrin (Bos taurus) (UniProt P24627); test: Tested for iron mobilization from lactoferrin at physiological pH after 24 hours
Sequence of Lactotransferrin (Bos taurus) (P24627 whole entry): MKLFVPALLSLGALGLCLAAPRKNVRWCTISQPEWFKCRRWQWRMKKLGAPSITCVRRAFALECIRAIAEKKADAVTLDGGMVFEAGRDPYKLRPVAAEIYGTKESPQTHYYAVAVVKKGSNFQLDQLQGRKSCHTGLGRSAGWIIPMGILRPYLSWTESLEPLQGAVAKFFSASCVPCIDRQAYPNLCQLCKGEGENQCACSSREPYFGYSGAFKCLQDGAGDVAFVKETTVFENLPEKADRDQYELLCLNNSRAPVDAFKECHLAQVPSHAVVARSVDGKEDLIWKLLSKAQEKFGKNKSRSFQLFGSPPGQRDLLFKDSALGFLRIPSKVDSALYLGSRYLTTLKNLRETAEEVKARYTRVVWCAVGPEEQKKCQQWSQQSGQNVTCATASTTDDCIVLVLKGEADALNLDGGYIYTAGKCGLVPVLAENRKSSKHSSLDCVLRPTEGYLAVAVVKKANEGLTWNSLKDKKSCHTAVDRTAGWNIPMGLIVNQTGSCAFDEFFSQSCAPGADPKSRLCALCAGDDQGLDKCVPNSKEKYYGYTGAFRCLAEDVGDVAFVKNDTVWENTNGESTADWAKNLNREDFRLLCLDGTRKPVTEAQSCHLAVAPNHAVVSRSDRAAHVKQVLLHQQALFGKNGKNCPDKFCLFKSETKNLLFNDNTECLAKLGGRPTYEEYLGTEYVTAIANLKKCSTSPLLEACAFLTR
In short: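 Lactoferrin fully iron(III)-saturated with FeCl3 in 0.1 M sodium bicarbonate overnight at room temperature (0.78 mM iron); 1.0 mL dialysed against 4 mL chelator (2 mM in 4× PBS) for 24 h at room temperature. Dialysate absorbance at 456 nm, converted by chelator–iron(III) calibration curves; protected derivatives measured after adding an unprotected chelator to the dialysate.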

Listeria innocua [4] = test: Tested for growth inhibition against Listeria inocua; assay type: functional; design: concentration or dose not given beside the values; in short: as §1
Listeria innocua [5] = test: Tested for minimum inhibitory concentration against Listeria inocua; assay type: functional

| MIC (Escherichia coli [2]) | Iron mobilized [3] | MIC (Listeria innocua [5]) | SMILES | Growth inhibition (Escherichia coli [1]) | Growth inhibition (Listeria innocua [4]) |
| --- | --- | --- | --- | --- | --- |
| 50 mM (≈ 12900 µg/mL) | 4% | 50 mM (≈ 12900 µg/mL) | Cc1c(OCc2ccccc2)c(=O)ccn1CCN | 0% | 34% |
| 5 mM (≈ 841 µg/mL) | 60% | 25 mM (≈ 4200 µg/mL) | Cc1c(O)c(=O)ccn1CCN | 100% | 93% |
| 50 mM (≈ 12200 µg/mL) | 2% | 50 mM (≈ 12200 µg/mL) | CCn1ccc(=O)c(OCc2ccccc2)c1C | 53% | 72% |
| 5 mM (≈ 766 µg/mL) | 71% | 25 mM (≈ 3830 µg/mL) | CCn1ccc(=O)c(O)c1C | 100% | 89% |
| 5 mM (≈ 1180 µg/mL) | 63% | 25 mM (≈ 5910 µg/mL) | C=C(C)C(=O)NCCn1ccc(=O)c(O)c1C | 100% | 90% |
| 5 mM (≈ 1120 µg/mL) | 61% | 25 mM (≈ 5610 µg/mL) | CCC(=O)NCCn1ccc(=O)c(O)c1C | 100% | 86% |
| 5 mM (≈ 1110 µg/mL) | 62% | 25 mM (≈ 5560 µg/mL) | C=CC(=O)NCCn1ccc(=O)c(O)c1C | 100% | 87% |
